Laboratory results as given in ChEMBL document CHEMBL1143653, “Discovery of a (1H-benzoimidazol-2-yl)-1H-pyridin-2-one (BMS-536924) inhibitor of insulin-like growth factor I receptor kinase with in vivo antitumor activity” (J Med Chem, 2005).
Values belong to the molecule of their own block, whether it stands above or below them.

What was measured:
Cytochrome P450 3A4 [1] = biological target: T1, Cytochrome P450 3A4 (Homo sapiens, UniProt P08684); test: Concentration required to inhibit cytochrome P450 isozyme CYP3A4-BFC in vitro by 50%; format: ADME
Cytochrome P450 1A2 = biological target: T2, Cytochrome P450 1A2 (Homo sapiens, UniProt P05177); test: Concentration required to inhibit Cytochrome P450 1A2 in vitro by 50%; format: ADME
T2 sequence (P05177 whole entry): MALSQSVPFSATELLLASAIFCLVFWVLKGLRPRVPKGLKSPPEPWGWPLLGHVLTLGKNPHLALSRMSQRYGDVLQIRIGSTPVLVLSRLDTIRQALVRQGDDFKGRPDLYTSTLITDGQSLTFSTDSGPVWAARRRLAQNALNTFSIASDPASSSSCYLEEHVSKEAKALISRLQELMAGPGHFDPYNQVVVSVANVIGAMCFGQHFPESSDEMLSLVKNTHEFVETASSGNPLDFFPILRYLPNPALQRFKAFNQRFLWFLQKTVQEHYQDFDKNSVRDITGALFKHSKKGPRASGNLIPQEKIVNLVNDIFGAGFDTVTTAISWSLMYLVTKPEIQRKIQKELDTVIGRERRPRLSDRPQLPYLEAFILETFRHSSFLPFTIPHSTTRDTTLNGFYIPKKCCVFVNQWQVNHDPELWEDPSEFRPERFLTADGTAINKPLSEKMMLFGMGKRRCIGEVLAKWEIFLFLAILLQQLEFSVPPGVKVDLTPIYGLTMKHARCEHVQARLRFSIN

Cytochrome P450 2C19 = Cytochrome P450 2C19 (Homo sapiens, UniProt P33261); test: Concentration required to inhibit cytochrome P450 isozyme CYP2C19 in vitro by 50%; format: ADME
Cytochrome P450 3A4 [2] = biological target: T1, Cytochrome P450 3A4; test: Concentration required to inhibit cytochrome P450 isozyme CYP3A4-BzRes in vitro by 50%; format: ADME
Cytochrome P450 2C9 = Cytochrome P450 2C9 (Homo sapiens, UniProt P11712); test: Concentration required to inhibit Cytochrome P450 2C9 in vitro by 50%
[3] = Maximum concentration in mouse administered orally at 20 mg/kg; format: ADME, organism-based; set-up: dose 20 mg/kg, route oral; conditions: in vivo, po
[4] = Bioavailability in rat administered perorally at 50 mg/kg; format: ADME, organism-based; conditions: in vivo, po
[5] = Total clearance in dog when administered intravenously at 2 mg/kg; format: ADME, organism-based, Canis lupus familiaris; set-up: dose 2 mg/kg, route intravenous; conditions: in vivo, iv, read-out: CLtot
[6] = Maximum concentration in rat administered orally at 50 mg/kg; format: ADME, organism-based; set-up: dose 50 mg/kg, route oral; conditions: in vivo, po
[7] = Total clearance in mouse when administered intravenously at 4 mg/kg; format: ADME, organism-based; set-up: dose 4 mg/kg, route intravenous; conditions: in vivo, iv, read-out: CLtot
[8] = In vitro inhibitory concentration against Geo (colon) cell line with ATP concentration at 1/2Km; format: functional, Homo sapiens
RD = test: In vitro inhibitory concentration against RD1 (rhabdomyosarcoma) cell line with ATP concentration at 1/2Km; format: functional, cell-based; conditions: Homo sapiens
[9] = Steady-state volume of distribution in mouse when administered intravenously at 4 mg/kg; format: ADME, organism-based; set-up: dose 4 mg/kg, route intravenous; conditions: in vivo, iv, read-out: Vss
COLO 205 = test: In vitro inhibitory concentration against COLO 205 (colon) cell line with ATP concentration at 1/2Km; format: functional, cell-based; conditions: Homo sapiens
[10] = Bioavailability in monkey at 5 mg/kg oral dose; format: ADME, organism-based; conditions: cercopithecidae, in vivo
[11] = Total clearance in monkey at 2 mg/kg intravenous dose; format: ADME, organism-based; set-up: dose 2 mg/kg, route intravenous; conditions: cercopithecidae, in vivo, read-out: CLtot
[12] = Steady-state volume of distribution in monkey when administered intravenously at 2 mg/kg; format: ADME, organism-based; set-up: dose 2 mg/kg, route intravenous; conditions: cercopithecidae, in vivo, iv, read-out: Vss
[13] = Maximum concentration in dog administered orally at 5 mg/kg; format: ADME, organism-based, Canis lupus familiaris; set-up: dose 5 mg/kg, route oral; conditions: in vivo, po
[14] = Total clearance in rat when administered intravenously at 4 mg/kg; format: ADME, organism-based; set-up: dose 4 mg/kg, route intravenous; conditions: in vivo, iv, read-out: CLtot
[15] = Maximum concentration in monkey administered orally at 5 mg/kg; format: ADME, organism-based; set-up: dose 5 mg/kg, route oral; conditions: cercopithecidae, in vivo, po
[16] = Steady-state volume of distribution in dog when administered intravenously at 2 mg/kg; format: ADME, organism-based, Canis lupus familiaris; set-up: dose 2 mg/kg, route intravenous; conditions: in vivo, iv, read-out: Vss
[17] = Bioavailability in dog at 5 mg/kg oral dose; format: ADME, organism-based, Canis lupus familiaris; conditions: in vivo
[18] = Bioavailability in mouse administered perorally at 20 mg/kg; format: ADME, organism-based; conditions: in vivo, po
[19] = Steady-state volume of distribution in rat when administered intravenously at 4 mg/kg; format: ADME, organism-based; set-up: dose 4 mg/kg, route intravenous; conditions: in vivo, iv, read-out: Vss
MCF7 = test: In vitro inhibitory concentration against MCF-7(breast) cell line with ATP concentration at 1/2Km; format: functional, cell-based; conditions: Homo sapiens
[20] = In vitro inhibitory concentration against MDA PCa-2b (prostate) cell line with ATP concentration at 1/2Km; format: functional, Homo sapiens
[21] = biological target: Dual specificity mitogen-activated protein kinase kinase 1 (Homo sapiens, UniProt Q02750); test: In vitro inhibitory concentration against MEK with ATP concentration at 1/2Km
How it was run: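 Cell-free kinase inhibition assay. ATP was set at ½ Km, determined separately for each kinase, and the IC50 was derived under that condition.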

T1 sequence (P08684 whole entry): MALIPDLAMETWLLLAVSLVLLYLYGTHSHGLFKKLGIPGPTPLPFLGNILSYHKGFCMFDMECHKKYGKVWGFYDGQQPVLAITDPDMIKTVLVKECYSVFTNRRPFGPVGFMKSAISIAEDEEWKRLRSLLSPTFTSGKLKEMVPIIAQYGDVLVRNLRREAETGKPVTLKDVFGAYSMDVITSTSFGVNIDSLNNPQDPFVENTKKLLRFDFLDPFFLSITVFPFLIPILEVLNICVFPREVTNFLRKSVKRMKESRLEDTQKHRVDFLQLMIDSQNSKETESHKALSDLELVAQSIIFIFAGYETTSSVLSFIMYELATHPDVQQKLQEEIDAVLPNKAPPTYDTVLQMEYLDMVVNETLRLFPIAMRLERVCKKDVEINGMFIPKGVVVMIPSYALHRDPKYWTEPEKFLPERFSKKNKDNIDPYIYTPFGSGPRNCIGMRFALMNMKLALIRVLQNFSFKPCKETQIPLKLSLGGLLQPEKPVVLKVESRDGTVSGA
Dual specificity mitogen-activated protein kinase kinase 1, sequence (Q02750 whole entry): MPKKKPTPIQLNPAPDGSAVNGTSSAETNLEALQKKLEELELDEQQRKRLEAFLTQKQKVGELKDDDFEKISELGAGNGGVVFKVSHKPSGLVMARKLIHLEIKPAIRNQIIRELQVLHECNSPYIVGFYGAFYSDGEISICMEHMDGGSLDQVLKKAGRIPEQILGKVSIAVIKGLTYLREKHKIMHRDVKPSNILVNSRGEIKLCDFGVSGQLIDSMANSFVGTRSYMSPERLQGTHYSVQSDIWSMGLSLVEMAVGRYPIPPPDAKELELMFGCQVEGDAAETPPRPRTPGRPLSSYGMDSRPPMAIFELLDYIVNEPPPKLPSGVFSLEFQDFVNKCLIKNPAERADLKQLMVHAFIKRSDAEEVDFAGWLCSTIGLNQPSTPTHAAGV
Cytochrome P450 2C19, sequence (P33261 whole entry): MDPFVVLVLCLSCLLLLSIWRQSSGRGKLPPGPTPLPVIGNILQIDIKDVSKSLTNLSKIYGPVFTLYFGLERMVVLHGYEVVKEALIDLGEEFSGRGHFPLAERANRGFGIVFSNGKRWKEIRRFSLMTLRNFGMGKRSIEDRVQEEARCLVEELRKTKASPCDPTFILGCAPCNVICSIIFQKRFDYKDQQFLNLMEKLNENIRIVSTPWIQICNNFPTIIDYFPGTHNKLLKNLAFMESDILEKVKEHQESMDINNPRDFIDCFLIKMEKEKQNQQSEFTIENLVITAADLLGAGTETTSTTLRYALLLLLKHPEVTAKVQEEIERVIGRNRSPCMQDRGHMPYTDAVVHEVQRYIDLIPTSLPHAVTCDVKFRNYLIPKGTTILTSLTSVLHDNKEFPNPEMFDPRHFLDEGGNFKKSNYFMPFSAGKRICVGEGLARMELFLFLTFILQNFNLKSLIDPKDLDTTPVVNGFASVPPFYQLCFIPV
Cytochrome P450 2C9, sequence (P11712 whole entry): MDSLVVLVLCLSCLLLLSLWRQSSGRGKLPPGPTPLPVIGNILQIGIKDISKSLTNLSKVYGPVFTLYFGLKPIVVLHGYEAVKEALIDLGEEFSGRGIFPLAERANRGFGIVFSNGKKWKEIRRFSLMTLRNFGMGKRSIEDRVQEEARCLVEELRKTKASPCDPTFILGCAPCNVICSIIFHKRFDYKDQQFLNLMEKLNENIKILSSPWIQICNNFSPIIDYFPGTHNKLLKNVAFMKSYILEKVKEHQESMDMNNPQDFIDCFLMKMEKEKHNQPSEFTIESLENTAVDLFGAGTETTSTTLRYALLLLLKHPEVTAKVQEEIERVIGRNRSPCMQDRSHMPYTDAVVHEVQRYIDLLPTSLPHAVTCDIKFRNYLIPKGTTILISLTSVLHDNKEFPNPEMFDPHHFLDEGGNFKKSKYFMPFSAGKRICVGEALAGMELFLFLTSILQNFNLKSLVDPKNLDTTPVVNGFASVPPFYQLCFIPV

Compound: Cc1cc(-n2ccnc2)cc2[nH]c(-c3c(NCC(O)c4cccc(Cl)c4)cc[nH]c3=O)nc12 (configuration not stated)
- IC50 (Cytochrome P450 3A4 [1]): < 18 nM
- IC50 (Cytochrome P450 1A2): < 18 nM
- IC50 (Cytochrome P450 2C19): 26 nM
- IC50 (Cytochrome P450 3A4 [2]): < 18 nM
- IC50 (Cytochrome P450 2C9): < 18 nM

- Cmax [3]: 3.8 µM
- bioavailability [4]: > 100%
- clearance [5]: 4.1 mL/min/kg
- Cmax [6]: 69 µM
- clearance [7]: 37.8 mL/min/kg
- IC50 [8]: 320 nM
- IC50 (RD): 202 nM
- Vd [9]: 1.9 L/kg
- IC50 (COLO 205): 212 nM
- bioavailability [10]: 32%
- clearance [11]: 16.5 mL/min/kg
- Vd [12]: 1.4 L/kg
- Cmax [13]: 4.1 µM
- clearance [14]: 5.8 mL/min/kg
- Cmax [15]: 1300 nM
- Vd [16]: 1.3 L/kg
- bioavailability [17]: 70%
- bioavailability [18]: 50%
- Vd [19]: 0.8 L/kg
- IC50 (MCF7): 460 nM
- IC50 [20]: 194 nM
- IC50 [21]: 182 nM
Compound: Cc1cc(N2CCOCC2)cc2[nH]c(-c3c(NC[C@@H](O)c4cccc(Cl)c4)cc[nH]c3=O)nc12
